What was measured:
[1] = target: T1, Caspase-3 (Homo sapiens, UniProt P42574); test: Inhibition of human recombinant caspase 3 using Ac-DEVD-AMC substrate assessed as accumulation of cleaved fluorogenic product
T1 sequence (P42574 whole entry): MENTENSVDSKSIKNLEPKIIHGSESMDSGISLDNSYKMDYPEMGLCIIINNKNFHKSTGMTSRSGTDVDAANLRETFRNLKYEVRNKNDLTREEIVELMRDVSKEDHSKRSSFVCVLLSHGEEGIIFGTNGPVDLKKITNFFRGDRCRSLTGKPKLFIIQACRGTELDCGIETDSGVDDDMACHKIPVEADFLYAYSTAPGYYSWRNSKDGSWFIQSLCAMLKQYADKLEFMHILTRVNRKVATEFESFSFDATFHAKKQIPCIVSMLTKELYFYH
How it was run: (§1)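 Inhibitor in DMSO (1−5%) at final 500 μM down to 5 pM in tenfold steps, preincubated 10 min. Peptide-AMC substrate then added (final 10 μM) and reacted 10 min at 37 °C. Released AMC read by fluorescence, excitation 360 nm, emission 460 nm.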

[2] = target: T2, Caspase-7 (Homo sapiens, UniProt P55210); test: Inhibition of human recombinant caspase 7 using Ac-DEVD-AMC substrate assessed as accumulation of cleaved fluorogenic product; how it was run: as §1
T2 sequence (P55210 whole entry): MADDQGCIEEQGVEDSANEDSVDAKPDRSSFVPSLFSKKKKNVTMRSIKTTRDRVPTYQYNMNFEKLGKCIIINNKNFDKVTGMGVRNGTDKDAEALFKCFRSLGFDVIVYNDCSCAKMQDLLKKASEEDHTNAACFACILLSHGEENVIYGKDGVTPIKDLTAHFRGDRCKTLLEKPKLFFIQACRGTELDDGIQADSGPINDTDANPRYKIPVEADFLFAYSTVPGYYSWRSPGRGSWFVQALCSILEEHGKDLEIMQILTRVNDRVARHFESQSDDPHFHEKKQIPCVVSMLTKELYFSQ

[3] = target: T3, Caspase-1 (Homo sapiens, UniProt P29466); test: Inhibition of human recombinant caspase 1 using Ac-YVAD-AMC substrate assessed as accumulation of cleaved fluorogenic product; how it was run: as §1
T3 sequence (P29466 whole entry): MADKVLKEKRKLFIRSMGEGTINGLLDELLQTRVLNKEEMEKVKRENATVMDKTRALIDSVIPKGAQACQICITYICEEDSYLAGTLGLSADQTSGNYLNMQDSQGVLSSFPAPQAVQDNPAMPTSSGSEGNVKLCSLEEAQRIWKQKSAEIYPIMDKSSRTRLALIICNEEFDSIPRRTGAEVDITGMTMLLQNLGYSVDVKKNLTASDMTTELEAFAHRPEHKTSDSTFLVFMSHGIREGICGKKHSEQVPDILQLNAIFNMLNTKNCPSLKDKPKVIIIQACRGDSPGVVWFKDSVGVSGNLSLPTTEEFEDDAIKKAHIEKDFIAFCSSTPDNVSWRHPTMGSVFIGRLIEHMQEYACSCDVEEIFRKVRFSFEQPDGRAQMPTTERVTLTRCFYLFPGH

[4] = target: T4, Caspase-6 (Homo sapiens, UniProt P55212); test: Inhibition of human recombinant caspase 6 using Ac-VEID-AMC substrate assessed as accumulation of cleaved fluorogenic product; how it was run: as §1
T4 sequence (P55212 whole entry): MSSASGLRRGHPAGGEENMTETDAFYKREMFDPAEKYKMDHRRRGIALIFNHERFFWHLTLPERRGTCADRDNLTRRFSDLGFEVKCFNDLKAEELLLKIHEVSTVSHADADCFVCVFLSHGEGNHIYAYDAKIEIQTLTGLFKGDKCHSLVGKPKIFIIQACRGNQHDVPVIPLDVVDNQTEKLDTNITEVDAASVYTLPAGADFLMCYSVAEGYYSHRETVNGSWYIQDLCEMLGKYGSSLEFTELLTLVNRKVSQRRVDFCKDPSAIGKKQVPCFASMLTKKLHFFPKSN

| IC50 [1] | IC50 [2] | IC50 [3] | IC50 [4] | Compound |
| --- | --- | --- | --- | --- |
| 41 nM | 39.3 nM | 7430 nM | 12900 nM | COC[C@@H]1CCCN1S(=O)(=O)c1cc(F)c2c(c1)C(=O)C(=O)N2CCCCF |
| 4.8 nM | 55.7 nM | 2590 nM | 500000 nM | COC[C@@H]1CCCN1S(=O)(=O)c1cc(Cl)c2c(c1)C(=O)C(=O)N2CCCCF |
| 81.4 nM | 20.1 nM | – | – | COC[C@@H]1CCCN1S(=O)(=O)c1cc(Br)c2c(c1)C(=O)C(=O)N2CCCF |
| 1190 nM | 10500 nM | – | – | COC[C@@H]1CCCN1S(=O)(=O)c1cc(I)c2c(c1)C(=O)C(=O)N2C |
| 2.6 nM | 22.7 nM | > 500000 nM | > 500000 nM | COC[C@@H]1CCCN1S(=O)(=O)c1cc(Br)c2c(c1)C(=O)C(=O)N2CCCCO |
| > 500000 nM | 6620 nM | > 500000 nM | > 500000 nM | COC[C@@H]1CCCN1S(=O)(=O)c1cc(F)c2c(c1)C(=O)C(=O)N2 |
| > 500000 nM | > 500000 nM | 500000 nM | > 500000 nM | COC[C@@H]1CCCN1S(=O)(=O)c1cc(Cl)c2c(c1)C(=O)C(=O)N2 |
| 33.2 nM | 279 nM | 500000 nM | 500000 nM | COC[C@@H]1CCCN1S(=O)(=O)c1cc(I)c2c(c1)C(=O)C(=O)N2CCCCO |
| 133 nM | – | – | – | CCN1C(=O)C(=O)c2cc(S(=O)(=O)N3CCC[C@H]3COC)cc(Br)c21 |
| > 500000 nM | > 500000 nM | – | – | COC[C@@H]1CCCN1S(=O)(=O)c1cc(I)c2c(c1)C(=O)C(=O)N2 |
| 210 nM | 20.1 nM | – | – | CCN1C(=O)C(=O)c2cc(S(=O)(=O)N3CCC[C@H]3COC)cc(I)c21 |
| 46.9 nM | 3.3 nM | – | – | CCCCN1C(=O)C(=O)c2cc(S(=O)(=O)N3CCC[C@H]3COC)cc(Br)c21 |
| 353 nM | 553 nM | – | – | COC[C@@H]1CCCN1S(=O)(=O)c1cc(Br)c2c(c1)C(=O)C(=O)N2C |
| 50.7 nM | 68.1 nM | 500000 nM | 500000 nM | COC[C@@H]1CCCN1S(=O)(=O)c1cc(I)c2c(c1)C(=O)C(=O)N2CCCCF |
| – | – | > 500000 nM | 500000 nM | COC[C@@H]1CCCN1S(=O)(=O)c1ccc2c(c1)C(=O)C(=O)N2 |
| 57.7 nM | 263 nM | 500000 nM | 500000 nM | CCCCN1C(=O)C(=O)c2cc(S(=O)(=O)N3CCC[C@H]3COC)cc(Cl)c21 |
| 2.9 nM | 9.7 nM | 9970 nM | 78900 nM | CCCCN1C(=O)C(=O)c2cc(S(=O)(=O)N3CCC[C@H]3COC)cc(F)c21 |
| 20.1 nM | – | > 500000 nM | 28500 nM | COC[C@@H]1CCCN1S(=O)(=O)c1cc(I)c2c(c1)C(=O)C(=O)N2CCCF |
| > 500000 nM | > 500000 nM | – | – | COC[C@@H]1CCCN1S(=O)(=O)c1cc(Br)c2c(c1)C(=O)C(=O)N2 |
| 124 nM | 42.4 nM | – | – | CCCN1C(=O)C(=O)c2cc(S(=O)(=O)N3CCC[C@H]3COC)cc(I)c21 |
| 17.4 nM | 907 nM | > 500000 nM | > 500000 nM | CCCCN1C(=O)C(=O)c2cc(S(=O)(=O)N3CCC[C@H]3COC)cc(I)c21 |
| 31.5 nM | 5.95 nM | – | – | COC[C@@H]1CCCN1S(=O)(=O)c1cc(Br)c2c(c1)C(=O)C(=O)N2CCCCF |
| 26.2 nM | 157 nM | – | – | CCCN1C(=O)C(=O)c2cc(S(=O)(=O)N3CCC[C@H]3COC)cc(Br)c21 |
